Calls of active or inactive are those of the source. The rule behind the calls is not given here.
Tests used:
MIA PaCa-2 [1] = assay: Disruption of mitochondrial membrane potential in human MIAPaCa2 cells by Rh123 dye-based assay; type: functional, cell-based
MIA PaCa-2 [2] = assay: Cell cycle arrest in human MIAPaCa2 cells assessed as accumulation at G2 phase at 1.5 uM after 24 hrs by propidium iodide staining-based flow cytometric method (reference value: 30%); type: functional
[3] = Ratio of Cmax in Sprague-Dawley rat at 30 mg/kg, po to GI50 for human HL60 cells
[4] = Half life in Sprague-Dawley rat at 3 mg/kg, po by LC-MS/MS analysis; type: ADME, organism-based; details: in vivo
[5] = Growth inhibition of human SW630 cells after 48 hrs by MTT assay; type: functional; details: SW630, 48 h
Method in brief: (§1)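 Cancer cell lines sourced from the National Cancer Institute (USA). Cells kept in appropriate growth medium at 37 °C, 95% humidity, 5% CO2. Antiproliferation read by tetrazolium (MTT) assay. GI50 values were determined only for compounds selected after an initial single-concentration screen.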

[6] = Chemical stability of compound in phosphate buffer at pH 4 assessed as parent compound remaining at 120 ug/ml after 24 hrs by HPLC method; type: physicochemical; details: read-out: Stability
[7] = Intrinsic clearance in human hepatocytes assessed per million cells at 3 uM after 180 mins by LC-MS/MS analysis; type: ADME, cell-based, Hepatocyte; details: read-out: CLH
Method in brief: (§2)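 Intrinsic clearance obtained from substrate disappearance over time, reported per mg protein (microsomes, S9) or per 10^6 cells (hepatocytes).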

[8] = AUC in Sprague-Dawley rat at 3 mg/kg, po by LC-MS/MS analysis; type: ADME, organism-based; details: in vivo
[9] = system: Tyrosine-protein kinase ABL1 (Homo sapiens), P00519 [E255K]; assay: Inhibition of phosphorylated partial length human ABL1 E255K mutant expressed in mammalian expression system at 0.5 uM by KINOMEscan method relative to control
Method in brief: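 Competition binding screen (KINOMEscan) at 0.5 μM; primary binding read out as % of control, lower values indicating stronger interaction.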

[10] = Tmax in Sprague-Dawley rat at 30 mg/kg, po by LC-MS/MS analysis; type: ADME, organism-based; details: in vivo
[11] = Half life in dog hepatocytes at 3 uM after 180 mins by LC-MS/MS analysis; type: ADME, cell-based, Canis lupus familiaris, Hepatocyte
LOX IMVI = assay: Growth inhibition of human LOXIMVI cells after 48 hrs by MTT assay; type: functional; method in brief: as §1
[12] = Intrinsic clearance in monkey liver microsomes assessed per mg of protein at 100 uM after 30 mins by LC-MS/MS analysis; type: ADME, Macaca mulatta, microsome; details: rhesus monkey, read-out: CLH
CYP3A4 = CYP3A4 (Homo sapiens, UniProt P08684); assay: Inhibition of human CYP3A4 at 2 uM using fluorogenic substrate after 30 mins by fluorometric method relative to control; type: ADME; details: probe fluorogenic substrate
[13] = Oral bioavailability in BALB/c mouse at 10 mg/kg by LC-MS/MS analysis; type: ADME, organism-based; details: in vivo
[14] = Half life in dog liver microsomes at 100 uM after 30 mins by LC-MS/MS analysis; type: ADME, Canis lupus familiaris, microsome
[15] = Growth inhibition of mouse adenocarcinoma cells after 48 hrs by MTT assay; type: functional; details: Adenocarcinoma cell
Ehrlich = assay: Antitumor activity against Swiss mouse EAC allografted in Swiss albino mouse assessed as tumor growth inhibition at 70 mg/kg, po administered for 9 day measured on day 13 relative to control; type: functional; details: read-out: TGI
MIA PaCa-2 [16] = assay: Cell cycle arrest in human MIAPaCa2 cells assessed as accumulation at S phase at 1.5 uM after 24 hrs by propidium iodide staining-based flow cytometric method (reference value: 33%); type: functional
MOLT-4 [17] = assay: Antitumor activity against human MOLT4 cells xenografted in CD1 nude mouse assessed as tumor growth inhibition at 50 mg/kg, po qd administered on day 10 to 25 post tumor inoculation relative to control; type: functional; details: MOLT-4, po, 240 h, read-out: TGI
MOLT-4 [18] = assay: Growth inhibition of human MOLT4 cells after 48 hrs by MTT assay; type: functional; details: MOLT-4, 48 h; method in brief: as §1
[19] = Pancreas to plasma partition coefficient, Kp of the compound in BALB/c mouse at 30 mg/kg, po measured at 8 hrs; type: ADME, organism-based; details: pancreas and plasma
MDA-MB-468 = assay: Growth inhibition of human MDA-MB-468 cells after 48 hrs by MTT assay; type: functional; details: MDA-MB-468, 48 h; method in brief: as §1
[20] = Toxicity in po dosed Swiss albino mouse allografted with Swiss mouse EAC administered for 9 day; type: organism-based; details: in vivo
[21] = target: Cyclin-dependent kinase 7/ cyclin H (Homo sapiens, UniProt P50613); assay: Inhibition of CDK7/cyclin H (unknown origin) after 30 mins in presence of [33P]-gamma-ATP by filter binding assay; type: protein-complex assay
[22] = Intrinsic clearance in dog liver microsomes assessed per mg of protein at 100 uM after 30 mins by LC-MS/MS analysis; type: ADME, Canis lupus familiaris, microsome; details: read-out: CLH; method in brief: as §2
[23] = AUC (0 to infinity) in BALB/c mouse at 1 mg/kg, iv by LC-MS/MS analysis; type: ADME, organism-based; set-up: dose 1 mg/kg, route intravenous, time infinity; details: in vivo
[24] = target: CDK2/Cyclin A2 (Homo sapiens) (UniProt P24941+P20248); assay: Inhibition of CDK2/cyclin A (unknown origin) at 0.5 uM using histone H1 as substrate after 30 mins in presence of [33P]-gamma-ATP by filter binding assay relative to control; type: protein-complex assay
CDK4/Cyclin D3 = CDK4/Cyclin D3 (Homo sapiens, UniProt P11802); assay: Inhibition of CDK4/cyclin D3 (unknown origin) after 30 mins in presence of [33P]-gamma-ATP by filter binding assay; type: protein-complex assay
serum albumin = serum albumin (Homo sapiens, UniProt P02768); assay: Binding affinity to human serum albumin; type: ADME; details: read-out: PB (converted)
Homo sapiens = species: Homo sapiens; assay: Selectivity ratio of IC50 for CDK2/cyclin A (unknown origin) to IC50 for CDK9/cyclin T1 (unknown origin)
[25] = Growth inhibition of human FR2 cells after 48 hrs by MTT assay; type: cell-based
Method in brief: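 fR2 is a normal epithelial line of ECACC type. Cells were grown in appropriate medium at 37 °C, 95% humidity, 5% CO2. Antiproliferative effect measured by MTT assay, with GI50 values derived from concentration-response testing.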

Salmonella typhimurium = assay: Mutagenicity in Salmonella typhimurium TA98 at 50 ug/plate in absence of liver S9 fraction by Ames test; type: toxicity; details: salmonella enterica subsp. enterica serovar typhimurium
[26] = Cmax in Sprague-Dawley rat at 3 mg/kg, po by LC-MS/MS analysis; type: ADME, organism-based; set-up: dose 3 mg/kg, route oral; details: in vivo
HCT-116 = assay: Growth inhibition of human HCT116 cells after 48 hrs by MTT assay; type: functional; details: HCT-116, 48 h; method in brief: as §1
Liver = assay: Intrinsic clearance in rat liver S9 fraction assessed per mg of protein preincubated for 5 mins followed by NADPH addition measured after 30 mins by LC-MS/MS analysis; type: ADME, tissue-based; details: s9, 0.5 h
Mus musculus = assay: Toxicity in CD1 nude mouse xenografted with human MOLT4 cells assessed as change in body weight at 25 to 75 mg/kg, po qd administered on day 10 to 25 post tumor inoculation; type: organism-based; details: in vivo
PANC-1 = assay: Growth inhibition of human PANC1 cells after 48 hrs by MTT assay; type: functional; details: PANC-1, 48 h; method in brief: as §1
[27] = Half life in Sprague-Dawley rat at 10 mg/kg, po by LC-MS/MS analysis; type: ADME, organism-based; details: in vivo

Cyclin-dependent kinase 7/ cyclin H, sequence (P51946 whole entry): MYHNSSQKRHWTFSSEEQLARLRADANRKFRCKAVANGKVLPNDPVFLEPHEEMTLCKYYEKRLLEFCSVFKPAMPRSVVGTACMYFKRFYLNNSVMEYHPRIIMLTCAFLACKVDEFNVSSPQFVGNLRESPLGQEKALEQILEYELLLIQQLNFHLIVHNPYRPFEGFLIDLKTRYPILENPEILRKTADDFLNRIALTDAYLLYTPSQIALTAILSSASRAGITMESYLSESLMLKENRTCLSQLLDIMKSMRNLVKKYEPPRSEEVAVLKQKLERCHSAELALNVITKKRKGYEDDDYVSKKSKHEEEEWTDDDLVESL
Cyclin-dependent kinase 7/ cyclin H, sequence (P50613 whole entry): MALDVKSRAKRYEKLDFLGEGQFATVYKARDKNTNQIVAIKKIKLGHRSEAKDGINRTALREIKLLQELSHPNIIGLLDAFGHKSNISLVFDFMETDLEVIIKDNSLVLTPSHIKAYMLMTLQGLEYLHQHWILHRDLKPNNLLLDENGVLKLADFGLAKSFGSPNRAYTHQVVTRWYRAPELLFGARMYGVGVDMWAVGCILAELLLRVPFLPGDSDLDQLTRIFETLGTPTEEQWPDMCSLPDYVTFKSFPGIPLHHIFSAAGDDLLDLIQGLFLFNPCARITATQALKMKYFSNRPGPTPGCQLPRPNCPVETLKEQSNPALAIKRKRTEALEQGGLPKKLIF
CYP3A4, sequence (P08684 whole entry): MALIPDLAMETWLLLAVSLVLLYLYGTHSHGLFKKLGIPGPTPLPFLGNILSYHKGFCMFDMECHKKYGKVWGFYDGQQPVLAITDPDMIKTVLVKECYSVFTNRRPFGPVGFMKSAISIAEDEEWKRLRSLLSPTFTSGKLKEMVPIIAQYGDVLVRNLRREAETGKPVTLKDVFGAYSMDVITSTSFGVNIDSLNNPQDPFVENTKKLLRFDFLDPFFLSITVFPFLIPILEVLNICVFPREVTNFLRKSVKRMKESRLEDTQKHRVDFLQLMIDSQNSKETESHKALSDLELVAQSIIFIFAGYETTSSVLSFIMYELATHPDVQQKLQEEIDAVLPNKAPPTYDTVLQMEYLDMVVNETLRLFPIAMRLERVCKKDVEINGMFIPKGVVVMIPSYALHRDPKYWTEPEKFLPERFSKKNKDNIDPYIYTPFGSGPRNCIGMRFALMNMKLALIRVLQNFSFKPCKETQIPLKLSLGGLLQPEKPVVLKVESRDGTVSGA
Tyrosine-protein kinase ABL1 (Homo sapiens), P00519 [E255K], sequence (P00519 whole entry E255K): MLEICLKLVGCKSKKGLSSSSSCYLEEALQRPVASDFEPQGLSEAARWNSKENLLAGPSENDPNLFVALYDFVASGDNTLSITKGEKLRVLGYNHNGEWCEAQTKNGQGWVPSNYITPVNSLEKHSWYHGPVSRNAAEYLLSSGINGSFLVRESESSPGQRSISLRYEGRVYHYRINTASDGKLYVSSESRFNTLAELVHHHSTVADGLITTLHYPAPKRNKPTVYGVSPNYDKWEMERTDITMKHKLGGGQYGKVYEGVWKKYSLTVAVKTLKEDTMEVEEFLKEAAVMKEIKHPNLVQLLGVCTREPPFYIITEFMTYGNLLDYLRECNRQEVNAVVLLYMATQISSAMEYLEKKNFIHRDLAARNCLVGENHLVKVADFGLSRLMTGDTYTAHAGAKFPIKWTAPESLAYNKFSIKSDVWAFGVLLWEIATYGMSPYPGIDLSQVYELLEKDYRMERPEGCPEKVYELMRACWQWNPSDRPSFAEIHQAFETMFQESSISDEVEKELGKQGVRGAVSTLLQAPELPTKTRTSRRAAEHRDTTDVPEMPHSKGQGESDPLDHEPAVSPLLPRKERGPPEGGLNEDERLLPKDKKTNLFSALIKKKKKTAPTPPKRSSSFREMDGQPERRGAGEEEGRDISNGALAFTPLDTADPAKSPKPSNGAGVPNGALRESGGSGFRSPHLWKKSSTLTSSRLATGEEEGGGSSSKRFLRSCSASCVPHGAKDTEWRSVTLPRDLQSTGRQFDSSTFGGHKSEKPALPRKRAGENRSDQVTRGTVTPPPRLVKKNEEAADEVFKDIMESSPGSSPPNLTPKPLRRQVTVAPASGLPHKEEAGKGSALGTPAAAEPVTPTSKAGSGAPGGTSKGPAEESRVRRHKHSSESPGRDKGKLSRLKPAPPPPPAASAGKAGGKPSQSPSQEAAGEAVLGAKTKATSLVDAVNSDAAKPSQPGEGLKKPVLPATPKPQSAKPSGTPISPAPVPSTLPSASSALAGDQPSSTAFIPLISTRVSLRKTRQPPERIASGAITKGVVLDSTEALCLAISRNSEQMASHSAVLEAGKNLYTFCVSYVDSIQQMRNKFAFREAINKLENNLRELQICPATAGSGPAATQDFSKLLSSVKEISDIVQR
CDK4/Cyclin D3, sequence (P11802 whole entry): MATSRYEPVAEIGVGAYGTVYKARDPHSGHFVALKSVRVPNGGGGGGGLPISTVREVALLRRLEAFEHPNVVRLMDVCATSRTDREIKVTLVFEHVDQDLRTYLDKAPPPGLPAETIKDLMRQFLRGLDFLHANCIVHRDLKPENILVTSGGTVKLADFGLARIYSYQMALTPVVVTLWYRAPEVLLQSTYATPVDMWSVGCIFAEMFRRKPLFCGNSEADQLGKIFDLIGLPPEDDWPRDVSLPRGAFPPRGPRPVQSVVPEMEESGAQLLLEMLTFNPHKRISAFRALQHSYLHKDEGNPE
CDK4/Cyclin D3, sequence (P30281 whole entry, further chain): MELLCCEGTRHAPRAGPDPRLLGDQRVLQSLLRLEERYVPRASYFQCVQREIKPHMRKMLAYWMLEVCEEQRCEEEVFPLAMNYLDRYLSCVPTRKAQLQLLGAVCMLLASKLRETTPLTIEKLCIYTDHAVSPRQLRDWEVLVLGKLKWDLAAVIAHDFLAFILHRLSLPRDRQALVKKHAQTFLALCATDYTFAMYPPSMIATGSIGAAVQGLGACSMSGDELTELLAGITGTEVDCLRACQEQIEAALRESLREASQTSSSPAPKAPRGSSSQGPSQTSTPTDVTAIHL
serum albumin, sequence (P02768 whole entry): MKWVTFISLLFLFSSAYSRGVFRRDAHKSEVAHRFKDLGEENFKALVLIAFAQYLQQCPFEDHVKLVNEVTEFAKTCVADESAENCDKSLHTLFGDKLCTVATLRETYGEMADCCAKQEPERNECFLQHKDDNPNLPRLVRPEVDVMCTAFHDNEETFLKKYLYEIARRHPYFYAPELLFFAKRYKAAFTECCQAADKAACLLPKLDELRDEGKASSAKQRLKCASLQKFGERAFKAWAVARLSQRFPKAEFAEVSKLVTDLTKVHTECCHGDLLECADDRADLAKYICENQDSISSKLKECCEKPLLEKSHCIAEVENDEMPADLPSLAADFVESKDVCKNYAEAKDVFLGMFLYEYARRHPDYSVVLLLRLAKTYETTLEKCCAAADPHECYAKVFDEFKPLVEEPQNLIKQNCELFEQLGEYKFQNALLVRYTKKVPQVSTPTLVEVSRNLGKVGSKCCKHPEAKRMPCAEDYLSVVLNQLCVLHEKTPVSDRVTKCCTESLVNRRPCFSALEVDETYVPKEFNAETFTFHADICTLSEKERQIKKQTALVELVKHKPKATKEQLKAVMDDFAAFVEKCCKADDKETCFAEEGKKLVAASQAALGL

CN1CC[C@H](c2c(O)cc(O)c3c(=O)cc(/C=C/c4c(Cl)cccc4Cl)oc23)[C@H](O)C1
Activity (MIA PaCa-2 [1]): Active
Activity (MIA PaCa-2 [2]): 19%
Ratio [3]: 4
half-life [4]: 4.67 h
GI50 [5]: 300 nM
remaining at 24 h, 120 ug/ml [6]: 100%
hepatocyte CLint at 3 µM [7]: 4.8 µL/min/1e6 cells
AUC [8]: 1.44 µM·h
inhibition [9]: > 98%
Tmax [10]: 1 h
half-life at 3 µM [11]: 4.68 h
GI50 (LOX IMVI): 4000 nM
microsomal CLint at 100 µM [12]: 54.8 µL/min/mg
inhibition at 0.5 h, 2 µM (CYP3A4): 40%
bioavailability [13]: 70.7%
half-life at 100 µM [14]: 0.4 h
GI50 [15]: 1200 nM
inhibition in vivo at 70 mg/kg (Ehrlich): 31%
Activity (MIA PaCa-2 [16]): 33%
inhibition in vivo at 50 mg/kg (MOLT-4 [17]): 40 to 52%
GI50 (MOLT-4 [18]): 500 nM
Kp at 8 h [19]: 6.79
GI50 (MDA-MB-468): 4000 nM
MTD at 216 h [20]: 100 mg/kg
IC50 [21]: 711 nM
microsomal CLint at 100 µM [22]: > 29 µL/min/mg
AUC(0-inf) [23]: 0.653 µM·h
inhibition [24]: 90%
IC50 (CDK4/Cyclin D3): 22.5 nM
fraction unbound (serum albumin): 0.033
Ratio IC50 (Homo sapiens): 7
GI50 at 48 h [25]: 19000 nM
Activity (Salmonella typhimurium): Non-Toxic
Cmax [26]: 316 nM
GI50 (HCT-116): 5000 nM
CLint (Liver): 45 µL/min/mg
Activity (Mus musculus): Non-Toxic
GI50 (PANC-1): 4000 nM
half-life [27]: 5.16 h

From ChEMBL document CHEMBL4043283, “Discovery and Preclinical Development of IIIM-290, an Orally Active Potent Cyclin-Dependent Kinase Inhibitor” (J Med Chem, 2018)
